Experimental data: ChEMBL document CHEMBL1147658, “[2-11C]isopropyl-, [1-11C]ethyl-, and [11C]methyl-labeled phenoxyphenyl acetamide derivatives as positron emission tomography ligands for the peripheral benzodiazepine receptor: radiosynthesis, uptake, and in vivo binding in brain” (J Med Chem, 2006)
pKi: −log10 of the molar value.

Assays:
[1] = molecular target: GABA-A receptor; anion channel; experiment: Displacement of [11C]Flumazenil from Sprague-Dawley rat brain CBR; type: tissue-based
[2] = Distribution coefficient of the compound, log D; type: physicochemical; settings: octanol/water
Procedure, shortened: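 [11C]ligand (3-5 MBq) shaken with 1-octanol and 10 mM phosphate buffer pH 7.4, 5 mL each, then equilibrated 1 h at room temperature. Both phases counted by gamma counter; log D taken as the organic/aqueous concentration ratio (n=3).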

[3] = molecular target: T1, Translocator protein (Rattus norvegicus, UniProt P16257); experiment: Displacement of [11C][…] from Sprague-Dawley rat brain PBR; type: tissue-based
T1 sequence (P16257 whole entry, looked up): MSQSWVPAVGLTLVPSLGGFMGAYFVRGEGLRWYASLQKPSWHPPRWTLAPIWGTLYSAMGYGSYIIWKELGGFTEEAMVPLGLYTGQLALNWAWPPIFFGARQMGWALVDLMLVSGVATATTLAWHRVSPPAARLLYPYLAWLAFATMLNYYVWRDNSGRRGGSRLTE

[4] = molecular target: T1, Translocator protein; experiment: Displacement of [11C]DAA1106 from Sprague-Dawley rat brain PBR; type: tissue-based
[5] = tested on: Rattus norvegicus; experiment: Uptake in iv dosed Sprague-Dawley rat brain after 30 mins per gram of wet tissue; type: ADME, organism-based; settings: in vivo, 0.5 h
Procedure, shortened: (§1)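 Rats given [11C]ligand 45-50 MBq iv, alone or mixed with nonradioactive DAA1106 (1 mg/kg in 10% EtOH/saline). Killed 30 min later under ether. Brains frozen, cut into 20 µm sagittal cryosections and exposed to imaging plates for 60 min. Regional radioactivity read by bioimaging analyzer; brain uptake expressed as % injected dose per gram wet tissue (n=3).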

[6] = tested on: Rattus norvegicus; experiment: Decrease in uptake in iv dosed Sprague-Dawley rat brain striatum after 30 mins per gram of wet tissue in presence of 1 mg/kg DAA1106; type: ADME, organism-based; design: dose 1 mg/kg, route intravenous; settings: in vivo, 0.5 h; procedure, shortened: as §1
[7] = tested on: Rattus norvegicus; experiment: Decrease in uptake in iv dosed Sprague-Dawley rat brain frontal cortex after 30 mins per gram of wet tissue in presence of 1 mg/kg DAA1106; type: ADME, organism-based; design: dose 1 mg/kg, route intravenous; settings: in vivo, 0.5 h; procedure, shortened: as §1
[8] = tested on: Rattus norvegicus; experiment: Decrease in uptake in iv dosed Sprague-Dawley rat brain olfactory bulb after 30 mins per gram of wet tissue in presence of 1 mg/kg DAA1106; type: ADME, organism-based; design: dose 1 mg/kg, route intravenous; settings: in vivo, 0.5 h; procedure, shortened: as §1
[9] = tested on: Rattus norvegicus; experiment: Ratio for decrease in uptake in iv dosed Sprague-Dawley rat brain cerebellum to frontal cortex after 30 mins per gram of wet tissue in presence of 1 mg/kg DAA1106; type: ADME, organism-based; design: dose 1 mg/kg, route intravenous; settings: in vivo, 0.5 h; procedure, shortened: as §1
[10] = Plasma half life in iv dosed monkey; type: ADME, organism-based, Macaca mulatta; settings: rhesus monkey
Procedure, shortened: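 Monkey given [11C]ligand 70-80 MBq iv. Arterial blood drawn at 1, 2, 5, 10, 20, 30 and 60 min. Plasma deproteinized with CH3CN and analysed by radio-HPLC for percentage of unchanged ligand.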

[11] = tested on: Rattus norvegicus; experiment: Ratio for decrease in uptake in iv dosed Sprague-Dawley rat brain olfactory bulb to frontal cortex after 30 mins per gram of wet tissue in presence of 1 mg/kg DAA1106; type: ADME, organism-based; design: dose 1 mg/kg, route intravenous; settings: in vivo, 0.5 h; procedure, shortened: as §1
[12] = tested on: Rattus norvegicus; experiment: Ratio for decrease in uptake in iv dosed Sprague-Dawley rat brain striatum to frontal cortex after 30 mins per gram of wet tissue in presence of 1 mg/kg DAA1106; type: ADME, organism-based; design: dose 1 mg/kg, route intravenous; settings: in vivo, 0.5 h; procedure, shortened: as §1
[13] = tested on: Rhesus monkey; experiment: Decrease in uptake in iv dosed rhesus monkey brain occipital cortex after 90 mins in presence of 1 mg/kg DAA1106; type: ADME, organism-based, Macaca mulatta; design: dose 1 mg/kg, route intravenous; settings: in vivo, 1.5 h
Procedure, shortened: (§2)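 One awake male rhesus monkey (about 7.5 kg) imaged by 3D dynamic PET for 90 min after [11C]ligand 70-80 MBq iv. Blocker given iv 2 min before tracer: DAA1106 1 mg/kg, or PK11195 5 mg/kg, each in 10% EtOH/saline. Time-activity curves taken from 5 mm ROI on occipital cortex, as % dose/mL.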

[14] = tested on: Rhesus monkey; experiment: Decrease in uptake in iv dosed rhesus monkey brain occipital cortex after 90 mins in presence of 5 mg/kg […]; type: ADME, organism-based, Macaca mulatta; design: dose 5 mg/kg, route intravenous; settings: in vivo, 1.5 h; procedure, shortened: as §2
[15] = tested on: Rattus norvegicus; experiment: Decrease in uptake in iv dosed Sprague-Dawley rat brain cerebellum after 30 mins per gram of wet tissue in presence of 1 mg/kg DAA1106; type: ADME, organism-based; design: dose 1 mg/kg, route intravenous; settings: in vivo, 0.5 h; procedure, shortened: as §1

Structure (SMILES) | pKi [1] | logD [2] | pKi [3] | pKi [4] | Drug uptake [5] | Drug uptake [6] | Drug uptake [7] | Drug uptake [8] | Ratio [9] | half-life [10] | Ratio [11] | Ratio [12] | Drug uptake [13] | Drug uptake [14] | Drug uptake [15]
CC(=O)N(Cc1ccccc1OC(C)C)c1ccc(Cl)cc1Oc1ccccc1 | < 6.00 | 4.02 | 9.72 | 9.17 | – | – | – | – | – | – | – | – | – | – | –
COc1ccccc1CN(C(C)=O)c1ccc(Cl)cc1Oc1ccccc1 | < 6.00 | 3.74 | 10.13 | 9.51 | – | – | – | – | – | – | – | – | – | – | –
CC(=O)N(Cc1ccccc1O[11CH](C)C)c1ccc(Cl)cc1Oc1ccccc1 | – | – | – | – | 0.17% | 63% | 63% | 43% | 1 | 13 min | 1.5 | 1 | – | – | –
CC(=O)N(Cc1ccccc1O[11CH3])c1ccc(Cl)cc1Oc1ccccc1 | – | – | – | – | 0.32% | 63% | 63% | 37% | 1 | 21 min | 2.3 | 1 | 60% | – | –
C[11CH2]Oc1ccccc1CN(C(C)=O)c1ccc(Cl)cc1Oc1ccccc1 | – | – | – | – | 0.27% | 63% | 63% | 33% | 1 | 20 min | 1.5 | 1 | – | – | –
CCOc1ccccc1CN(C(C)=O)c1ccc(Cl)cc1Oc1ccccc1 | < 6.00 | 3.81 | 10.01 | 9.39 | – | – | – | – | – | – | – | – | – | – | –
COc1ccc(OC)c(CN(C(C)=O)c2cc(F)ccc2Oc2ccccc2)c1 | < 6.00 | – | 10.02 | – | – | – | – | – | – | – | – | – | – | – | –
CCC(C)N(C)C(=O)c1cc2ccccc2c(-c2ccccc2Cl)n1 (configuration not stated) [PK-11195] | < 6.00 | – | – | – | – | – | – | – | – | – | – | – | – | 70% | 44%
